Measured values reported in ChEMBL document CHEMBL1138193, “Synthesis and biological activity of 7-phenyl-6,9-dihydro-3H-pyrrolo[3,2-f]quinolin-9-ones: a new class of antimitotic agents devoid of aromatase activity” (J Med Chem, 2006).
Calls of active or inactive are those of the source. No cut-off for these calls is given here.

How the values were obtained:
4T1 = assay: Cytotoxicity against mouse 4T1 cells by MTT assay; format: functional, cell-based
Summary of the method: (§1)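 MTT colorimetric proliferation assay on human and murine tumour cell lines. Compounds tested over 50 to 0.1 µM; IC50 calculated from the concentration response.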

HepG2 [1] = assay: Cell cycle arrest at G2/M phase in HepG2 cells at 5-10 uM; format: functional, Homo sapiens
HT-29 = assay: Cytotoxicity against human HT29 cells by MTT assay; format: functional, cell-based; summary of the method: as §1
BNL = assay: Cytotoxicity against mouse BNL cells by MTT assay; format: functional, cell-based; summary of the method: as §1
MCF7 = assay: Cytotoxicity against human MCF7 cells by MTT assay; format: functional, cell-based; summary of the method: as §1
ARO = assay: Cytotoxicity against human Aro cells by MTT assay; format: functional, cell-based; summary of the method: as §1
PT-45 = assay: Cytotoxicity against human PT45 cells by MTT assay; format: functional, cell-based; summary of the method: as §1
HepG2 [2] = assay: Cytotoxicity against human HepG2 cells by MTT assay; format: functional, cell-based; summary of the method: as §1
NCI-H295R = assay: Cytotoxicity against human H295R cells by MTT assay; format: functional, cell-based; summary of the method: as §1
HeLa = assay: Cytotoxicity against human HeLa cells by MTT assay; format: functional, cell-based; summary of the method: as §1
A549 = assay: Cytotoxicity against human A549 cells by MTT assay; format: functional, cell-based
OVCAR-3 [3] = assay: Cytotoxicity against human Ovcar3 cells by MTT assay; format: functional, cell-based; summary of the method: as §1
OVCAR-3 [4] = assay: Cell cycle arrest at G2/M phase in Ovcar3 cells at 5-10 uM; format: functional, Homo sapiens
Aromatase [5] = molecular target: T1, Aromatase (Homo sapiens, UniProt P11511); assay: Inhibition of aromatase activity in H295R cells at 5 uM; format: cell-based
T1 sequence (P11511 whole entry): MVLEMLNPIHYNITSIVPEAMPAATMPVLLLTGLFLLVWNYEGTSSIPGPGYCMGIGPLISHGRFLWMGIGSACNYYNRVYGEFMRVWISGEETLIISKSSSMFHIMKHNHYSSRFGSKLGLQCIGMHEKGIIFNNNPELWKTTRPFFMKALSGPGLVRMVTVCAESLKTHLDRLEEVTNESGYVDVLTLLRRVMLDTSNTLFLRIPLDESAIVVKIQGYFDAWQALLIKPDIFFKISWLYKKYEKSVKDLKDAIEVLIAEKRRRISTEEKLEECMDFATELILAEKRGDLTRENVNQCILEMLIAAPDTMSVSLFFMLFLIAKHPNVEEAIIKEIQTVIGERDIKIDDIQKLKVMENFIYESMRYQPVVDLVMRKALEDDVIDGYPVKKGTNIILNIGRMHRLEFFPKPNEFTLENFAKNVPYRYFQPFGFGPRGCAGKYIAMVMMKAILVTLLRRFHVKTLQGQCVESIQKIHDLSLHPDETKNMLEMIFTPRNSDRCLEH
Summary of the method: (§2)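 H295R cells cultured 24 h in DMEM-F12 with or without forskolin (25 µM). Compound (5, 10 or 15 µM) added 1 h before [1β-³H]androstenedione substrate (0.5 µM), then 2 h further exposure. Modified tritiated water release read-out as pmol ³H₂O/h/mg protein. Letrozole reference. Mean ± SEM of three experiments in triplicate.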

Aromatase [6] = molecular target: T1, Aromatase; assay: Inhibition of aromatase activity in H295R cells at 15 uM; format: cell-based; summary of the method: as §2
Aromatase [7] = molecular target: T1, Aromatase; assay: Inhibition of aromatase activity in H295R cells at 10 uM; format: cell-based; summary of the method: as §2
Tubulin (Homo sapiens) = Tubulin (Homo sapiens) (UniProt P68371+Q9H4B7+P0DPH7+P68366+Q13509+Q71U36+P04350+Q3ZCM7+P07437+P68363+Q9BQE3+Q6PEY2+Q13885+Q9BVA1+Q9BUF5); assay: Microtubule disassembly in Ovcar3 cells at 5 uM; format: functional, cell-based; settings: OVCAR-3
Summary of the method: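 Ovcar-3 cells exposed 18 h to 5 µM (drug-free and vincristine 5 µM controls), fixed, stained with anti-β-tubulin antibody, and microtubule distribution examined by fluorescence microscopy.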

Structure (SMILES) | IC50 (4T1) | Activity (HepG2 [1]) | IC50 (HT-29) | IC50 (BNL) | IC50 (MCF7) | IC50 (ARO) | IC50 (PT-45) | IC50 (HepG2 [2]) | IC50 (NCI-H295R) | IC50 (HeLa) | IC50 (A549) | IC50 (OVCAR-3 [3]) | Activity (OVCAR-3 [4]) | Activity (Aromatase [5]) | Activity (Aromatase [6]) | Activity (Aromatase [7]) | Activity (Tubulin (Homo sapiens))
Cc1cccc(-c2cc(O)c3c(ccc4[nH]ccc43)n2)c1 | 25 µM | 16% | 8 µM | 6 µM | 7 µM | 7 µM | 7 µM | 10 µM | 8 µM | 6 µM | 6 µM | 20 µM | 19.5% | – | – | – | –
COc1cccc(-c2cc(O)c3c(ccc4[nH]ccc43)n2)c1 | 4 µM | 49.3% | 6 µM | 4 µM | 2 µM | 1 µM | 0.7 µM | 6 µM | 0.7 µM | 0.7 µM | 2 µM | 7 µM | 65.3% | Not Active | Not Active | Not Active | –
CCN(CC)CCn1ccc2c3c(O)cc(-c4ccccc4)nc3ccc21 | 9 µM | 15.1% | 6 µM | 5 µM | 8 µM | 20 µM | 5 µM | 7 µM | 6 µM | 5 µM | 12 µM | 18 µM | 16.6% | – | – | – | –
CC[C@]1(O)C[C@H]2CN(CCc3c([nH]c4ccccc34)[C@@](C(=O)OC)(c3cc4c(cc3OC)N(C=O)[C@H]3[C@@](O)(C(=O)OC)[C@H](OC(C)=O)[C@]5(CC)C=CCN6CC[C@]43[C@@H]65)C2)C1 [VINCRISTINE] | 0.02 µM | – | – | 0.08 µM | – | 0.0001 µM | – | – | 0.09 µM | – | – | – | – | – | – | – | Active
Oc1cc(-c2cccs2)nc2ccc3[nH]ccc3c12 | 20 µM | 15.6% | 30 µM | 8 µM | 7 µM | 7 µM | 8 µM | 10 µM | 5 µM | 6 µM | 15 µM | 25 µM | 17.5% | – | – | – | –
COC(=O)c1cc2c([nH]1)c(OC)cc1nc(-c3ccccc3)cc(O)c12 | > 50 µM | 15.4% | > 50 µM | > 50 µM | > 50 µM | > 50 µM | > 50 µM | > 50 µM | > 50 µM | > 50 µM | > 50 µM | > 50 µM | 14.4% | – | – | – | –
Cc1cc(O)c2c(ccc3[nH]ccc32)n1 | > 50 µM | – | > 50 µM | > 50 µM | > 50 µM | > 50 µM | > 50 µM | > 50 µM | > 50 µM | > 50 µM | > 50 µM | > 50 µM | – | – | – | – | –
Oc1cc(-c2cccc(Br)c2)nc2ccc3[nH]ccc3c12 | 20 µM | 40.3% | 9 µM | 4 µM | 5 µM | 5 µM | 6 µM | 6 µM | 5 µM | 5 µM | 6 µM | 10 µM | 42.9% | Not Active | Not Active | Not Active | –
